# KCNQ1 inh – inhibitors of human KCNQ1 channel, primary screen, cell-based, thallium flux, high-throughput; Potassium voltage-gated channel subfamily KQT member 1 (Homo sapiens), P51787; CHO-K1 KCNQ1, FluxOR thallium flux fluorescence; hits give high values; B-score at 10 µM; hit rate 1.3% among 310,000; AID 2642, 2010;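 active = compounds whose thallium flux B-score, printed positive for inhibition, exceeds three library SD while starting fluorescence stays within three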;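 also: channel opened by potassium depolarization with thallium stimulus after 20 min compound exposure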
# KCNQ1 act – potentiators or activators of KCNQ1 channel, primary screen, cell-based, thallium flux, high-throughput; Potassium voltage-gated channel subfamily KQT member 1 (Homo sapiens), P51787; AID 2648, 2010; CHO-K1 KCNQ1, thallium flux FluxOR fluorescence; hits give high values; B-score at 10 µM; hit rate 0.35% among 310,000;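 active = fluorescence ratio B-score, a plate-corrected score, at least three library SD, with initial intensity B-score within 5 SD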
#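 Schedule – 37 °C overnight plating, 90-min dark dye load, 20-min compound pretreatment · System – stable KCNQ1 CHO-K1 line · Probe or stimulus – thallium- and potassium-containing depolarizing buffer · Measured by – kinetic FluxOR fluorescence, 10 s baseline plus 110 s post-stimulus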
# KCNK3 block – human KCNK3 channel inhibitors, primary screen, CHO cells, FluxOR thallium flux, B-score | Potassium channel subfamily K member 3 (Homo sapiens), O14649 | FluxOR fluorescence; hits give low values | B-score at 10 µM | hit rate 0.84% among 340,000 | AID 602410, 2012;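 active = B-score under library mean minus 4 SD, starting fluorescence ratio at most library mean plus 5 SD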;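 also: more negative B-score means stronger inhibition of thallium flux through KCNK3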
# hERG rescue – hERG rescue from dofetilide block, primary screen, cell-based, CHO-hERG, FluxOR thallium flux, dofetilide IC70; hit rate 0.51% among 310,000; dofetilide IC70 present; activation (rescue from dofetilide block), less the hit threshold, % at 10 µM; AID 1511, 2009;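 active = activation above the mean of controls blocked by dofetilide plus 5 SD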;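 also: thallium influx through hERG after potassium depolarization seen as dye fluorescence rise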
# Kir21 block – inhibitors of mouse Kir2.1 inward-rectifier potassium channel | B-score at 10 µM | HEK293-Kir2.1, FluxOR thallium flux fluorescence; hits give low values | AID 1672, 2009 | Inward rectifier potassium channel 2 (Mus musculus), P35561 | hit rate 0.85% among 310,000;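 active = fluorescence ratio B-score at or below minus 3 SD of library scores, with starting-brightness B-score within 2 SD, cut at about -4.2 in these data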;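 also: channel flux triggered by added potassium and thallium sulfate stimulus; B-score of peak minus minimum fluorescence over baseline after thallium stimulus; more negative B-score means stronger Kir2.1 block with less thallium influx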
# Target sequence (P35561 whole entry, looked up): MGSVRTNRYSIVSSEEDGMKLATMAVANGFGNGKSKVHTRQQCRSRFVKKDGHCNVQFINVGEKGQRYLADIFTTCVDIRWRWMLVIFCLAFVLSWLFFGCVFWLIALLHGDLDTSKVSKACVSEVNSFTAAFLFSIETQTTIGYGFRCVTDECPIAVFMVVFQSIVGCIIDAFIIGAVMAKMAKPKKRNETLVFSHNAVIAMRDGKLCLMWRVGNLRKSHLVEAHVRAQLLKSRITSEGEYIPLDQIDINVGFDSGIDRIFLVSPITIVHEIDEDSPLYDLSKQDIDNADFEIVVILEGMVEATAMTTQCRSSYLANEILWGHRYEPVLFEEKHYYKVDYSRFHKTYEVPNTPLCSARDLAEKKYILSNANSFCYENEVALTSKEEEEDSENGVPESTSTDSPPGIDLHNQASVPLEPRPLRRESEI
# KCNK9 block – KCNK9 potassium channel inhibitors, primary screen, HEK293 cells, thallium flux | Potassium channel subfamily K member 9 (Homo sapiens), Q9NPC2 | FluxOR thallium flux fluorescence; hits give low values | B-score at 10 µM | hit rate 1.2% among 310,000;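 active = ratio B-score over 3 SD below the library mean, with starting fluorescence within 5 SD of its mean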;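 also: negative B-score means less thallium flux so channel inhibition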
# KCNK9 inh conf – KCNK9 potassium channel inhibitors, confirmation, HEK293 cells, thallium flux, duplicate | FluxOR thallium flux fluorescence | shares compounds with KCNK9 block | hit rate 43% among 4,900 | inhibition, % at 10 µM;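 active = thallium signal inhibited by more than 5 SD of the compound-free buffer control wells, on both duplicate plates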;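 also: 0% = assay buffer control wells without compound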
# Kir21 sel – mouse Kir2.1 channel inhibition, confirmation, selectivity assay for KCNK9 modulator project, cell-based, HEK293, thallium flux. AID 492993, 2010. Kir2.1 cells, FluxOR thallium flux fluorescence. shares compounds with KCNK9 block. inhibition, % at 10 µM. hit rate 4% among 4,900;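 active = thallium signal drop more than 5 SD beyond the mean of the no-compound control wells, seen in both duplicate plates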;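 also: signal is fluorescence rise after thallium addition divided by baseline fluorescence; plate controls were assay buffer only for no effect and full block by chlorpromazine control for full effect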
# HEK293 Tl ctr – thallium flux in non-induced HEK293 cells, confirmation, counter-screen for KCNK9 inhibitor project, cell-based, second counter screen, non-induced KCNK9-HEK293. hit rate 40% among 4,900. FluxOR thallium flux. inhibition, % at 10 µM. shares compounds with KCNK9 block. AID 492997, 2010;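 active = thallium signal drop beyond 5 SD of the untreated control mean, on both duplicate plates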;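 also: plate controls were buffer only IC0 wells for no effect and SID17386958 at its maximal inhibitory level for full effect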
# * hit, by the source's call; i = inactive; / = not tested or not shown. Only some compounds are listed: those with a hit (about 3.8% of all), similar ones and a draw of the others.
SMILES,KCNQ1 inh,KCNQ1 act,KCNK3 block,hERG rescue,Kir21 block,KCNK9 block,KCNK9 inh conf,Kir21 sel,HEK293 Tl ctr
Cc1ccc(C)c(N=C2CCCN2Cc2ccccc2)c1C#N,i,i,i,-12.9,-3.18,-8.9*,i,i,36.0%*
CCCCCn1cnc2sc(-c3ccccc3)cc2c1=O,i,i,i,-7.9,-0.12,i,/,/,/
CSCCC(NS(=O)(=O)c1ccc(C)cc1)C(=O)N1CCN(C(c2ccccc2)c2ccccc2)CC1 (stereo not drawn),i,i,i,-14.1,0.18,-9.35*,35.0%*,i,32.0%*
Oc1ccc(NCc2ccccc2OCc2ccccc2F)cc1,i,i,i,-12.0,-0.92,i,/,/,/
CCN(CC)S(=O)(=O)c1ccc(OC)c(NC(=S)Nc2cccc(C)c2C)c1,i,i,i,-4.5,-1.03,i,/,/,/
Cc1[nH][nH]c(=O)c1C(c1ccc(-c2ccc(C(=O)O)cc2)o1)c1c(C)[nH][nH]c1=O,/,/,i,/,/,/,/,/,/
Cc1c(C#N)c2ccccc2n1C,i,i,i,-7.9,-1.45,i,/,/,/
CCn1c2ccccc2c2cc(NC(=O)CN3CCCC3)ccc21,i,i,i,-5.0,-3.54,i,/,/,/
Cc1sc(NC(=O)c2ccccc2)c(C(c2ccc(Cl)cc2)N2CCN(CCO)CC2)c1C (stereo not drawn),i,i,i,-1.9,-0.73,i,/,/,/
O=C(COc1ccc2ccccc2c1)N1c2ccccc2Sc2ccccc21,i,i,i,-3.0,-2.08,-12.8*,55.5%*,i,45.5%*
CC(=O)c1ccc(S(=O)(=O)N(C)CC(=O)Nc2ccc(C)cc2)cc1,/,/,i,/,/,/,/,/,/
O=C(NCCN1CCOCC1)c1cc(-c2ccc(Br)cc2)on1,i,i,i,-9.6,1.27,-11.9*,i,i,i
CC(C)OC(=O)c1c(N)n(CCCN2CCOCC2)c2nc3ccccc3nc12,i,i,i,-2.7,-0.05,i,/,/,/
CCCNC(=O)[C@H](C)NC(=O)c1ccc(Br)cc1,i,i,i,-11.2,0.02,i,/,/,/
CSc1cccc(NC(=S)N(CCCN2CCC(C)CC2)Cc2cccs2)c1,i,i,i,-2.3,0.03,i,/,/,/
Cc1ccc(S(=O)(=O)c2cccc(S(=O)(=O)N3CCOCC3)c2)cc1S(=O)(=O)N1CCOCC1,i,i,i,-12.1,2.14,i,/,/,/
O=C(C[n+]1cc(-c2ccc(Cl)cc2)n2c1CCC2)N1c2ccccc2Sc2ccccc21,i,i,i,-16.7,-0.1,i,/,/,/
O=C(OCC1OC(n2ncc(=O)[nH]c2=O)C(OC(=O)c2ccccc2)C1OC(=O)c1ccccc1)c1ccccc1 (stereo not drawn),i,i,i,-24.5,-0.49,i,i,i,33.0%*

# Compound activity as filed in PubChem BioAssay.
